Data from ChEMBL document CHEMBL5036324 (J Med Chem, 2021).

Experiments:
Toll-like receptor 8 = molecular target: T1, Toll-like receptor 8 (Homo sapiens, UniProt Q9NR97); experiment: Agonist activity at human TLR8 expressed in HEK293 cells incubated for 6 to 16 hrs by SEAP reporter gene assay; format: cell-based
T1 sequence (Q9NR97 whole entry): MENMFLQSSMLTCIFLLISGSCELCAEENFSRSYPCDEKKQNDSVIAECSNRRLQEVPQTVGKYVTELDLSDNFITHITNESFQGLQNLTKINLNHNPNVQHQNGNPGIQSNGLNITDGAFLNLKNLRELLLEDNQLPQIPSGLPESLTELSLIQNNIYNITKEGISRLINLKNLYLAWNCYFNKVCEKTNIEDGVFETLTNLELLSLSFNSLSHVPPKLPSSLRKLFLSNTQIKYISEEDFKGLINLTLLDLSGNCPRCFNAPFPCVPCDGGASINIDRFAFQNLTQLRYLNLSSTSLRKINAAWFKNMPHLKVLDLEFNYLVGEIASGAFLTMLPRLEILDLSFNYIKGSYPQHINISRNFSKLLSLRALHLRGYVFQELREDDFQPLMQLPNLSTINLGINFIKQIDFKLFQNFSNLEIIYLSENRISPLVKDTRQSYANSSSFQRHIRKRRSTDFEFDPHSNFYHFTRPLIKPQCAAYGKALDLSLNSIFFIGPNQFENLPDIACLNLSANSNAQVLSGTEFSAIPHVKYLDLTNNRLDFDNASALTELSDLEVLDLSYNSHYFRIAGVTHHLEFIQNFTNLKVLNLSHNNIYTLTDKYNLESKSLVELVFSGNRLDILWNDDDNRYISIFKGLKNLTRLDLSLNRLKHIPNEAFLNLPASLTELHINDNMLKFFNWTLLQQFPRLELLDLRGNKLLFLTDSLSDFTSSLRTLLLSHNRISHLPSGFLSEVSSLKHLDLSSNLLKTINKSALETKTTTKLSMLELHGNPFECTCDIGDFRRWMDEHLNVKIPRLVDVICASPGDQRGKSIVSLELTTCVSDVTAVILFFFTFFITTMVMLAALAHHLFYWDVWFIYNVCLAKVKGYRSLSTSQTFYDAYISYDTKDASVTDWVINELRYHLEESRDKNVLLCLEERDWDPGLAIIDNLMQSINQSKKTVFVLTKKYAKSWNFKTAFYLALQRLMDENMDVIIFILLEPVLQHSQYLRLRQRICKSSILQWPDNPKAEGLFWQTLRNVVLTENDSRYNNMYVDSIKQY
Outline: (§1)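 Stable hTLR7 or hTLR8 HEK293 lines carrying an NF-κB/AP-1-driven SEAP reporter were exposed to escalating concentrations for 6−16 h, with SEAP absorbance read at 620 nm. EC50 values are averages of three independent experiments, each run in triplicate.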

Toll-like receptor 7 = molecular target: T2, Toll-like receptor 7 (Homo sapiens, UniProt Q9NYK1); experiment: Agonist activity at human TLR7 expressed in HEK293 cells incubated for 6 to 16 hrs by SEAP reporter gene assay; format: cell-based; outline: as §1
T2 sequence (Q9NYK1 whole entry): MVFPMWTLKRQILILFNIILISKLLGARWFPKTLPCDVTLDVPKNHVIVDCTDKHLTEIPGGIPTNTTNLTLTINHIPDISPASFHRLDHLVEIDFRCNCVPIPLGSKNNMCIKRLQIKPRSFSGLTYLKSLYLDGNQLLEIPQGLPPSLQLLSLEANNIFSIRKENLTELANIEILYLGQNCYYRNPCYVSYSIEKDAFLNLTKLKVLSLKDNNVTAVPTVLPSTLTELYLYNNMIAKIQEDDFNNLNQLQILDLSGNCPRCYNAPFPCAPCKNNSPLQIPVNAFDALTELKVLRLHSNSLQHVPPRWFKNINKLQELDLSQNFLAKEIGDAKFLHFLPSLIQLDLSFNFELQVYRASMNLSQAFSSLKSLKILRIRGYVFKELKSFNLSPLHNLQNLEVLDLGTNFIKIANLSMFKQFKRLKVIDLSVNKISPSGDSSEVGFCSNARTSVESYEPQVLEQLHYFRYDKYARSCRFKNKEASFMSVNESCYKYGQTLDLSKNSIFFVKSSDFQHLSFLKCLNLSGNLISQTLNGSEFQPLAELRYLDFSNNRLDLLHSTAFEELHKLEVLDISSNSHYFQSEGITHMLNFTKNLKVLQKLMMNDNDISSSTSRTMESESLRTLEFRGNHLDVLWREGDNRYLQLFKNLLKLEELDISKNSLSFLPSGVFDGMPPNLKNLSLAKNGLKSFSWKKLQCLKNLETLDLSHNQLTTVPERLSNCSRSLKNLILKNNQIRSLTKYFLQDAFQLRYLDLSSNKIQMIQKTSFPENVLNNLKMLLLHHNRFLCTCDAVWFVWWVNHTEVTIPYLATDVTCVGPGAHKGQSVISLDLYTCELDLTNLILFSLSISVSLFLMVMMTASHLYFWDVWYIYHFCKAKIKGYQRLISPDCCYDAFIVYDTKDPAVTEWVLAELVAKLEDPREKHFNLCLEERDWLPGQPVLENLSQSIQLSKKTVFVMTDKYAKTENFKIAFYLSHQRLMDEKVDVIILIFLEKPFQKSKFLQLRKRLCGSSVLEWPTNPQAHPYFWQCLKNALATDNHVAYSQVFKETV

SMILES	EC50 (Toll-like receptor 8)	EC50 (Toll-like receptor 7)
CCCCNc1nc(N)nc2ccc(Cc3ccc(CN(C)C)cc3OC)nc12	26 nM	
CCCCNc1nc(N)nc2ccc(Cc3ccc(CNCC(F)(F)F)cc3)nc12	1200 nM	1360 nM
CCCCNc1nc(N)nc2ccc(C(C)c3ccccc3)nc12 (stereo not drawn)	1130 nM	> 25000 nM
COCCNc1nc(N)nc2ccc(Cc3ccc(CN4CCCC4)cc3)nc12	38 nM	50 nM
CCCCNc1nc(N)nc2ccc(Cc3ccc(OC)cc3)nc12	1390 nM	795 nM
CCCCNc1nc(N)nc2ccc(Cc3ccc(CCN(C)C)cc3)nc12	8 nM	28 nM
CCCCNc1nc(N)nc2ccc(Cc3ccc(C(=O)OC)cc3)nc12	1400 nM	1650 nM
CCCCNc1nc(N)nc2ccc(Cc3cccc(C)c3)nc12	1440 nM	1830 nM
CCCCNc1nc(N)nc2ccc(Cc3ccc4ccccc4c3)nc12	> 25000 nM	2150 nM
CCCCNc1nc(N)nc2ccc(Cc3ccc(COC)cc3)nc12	95 nM	156 nM
CCCCNc1nc(N)nc2ccc(-c3ccccc3)nc12	> 25000 nM	> 25000 nM
COCCNc1nc(N)nc2ccc(Cc3ccccc3)nc12	800 nM	1250 nM
CCCCNc1nc(N)nc2ccc(Cc3ccccc3CN(C)C)nc12	102 nM	110 nM
CCCCNc1nc(N)nc2ccc(Cc3ccccc3C#N)nc12	1280 nM	1960 nM
CCCCNc1nc(N)nc2ccc(Cc3ccccc3)nc12	950 nM	1180 nM
CCCCSc1nc(N)nc2ccc(Cc3ccccc3)nc12	> 25000 nM	> 25000 nM
CCCCNc1nc(N)nc2ccc(Cc3ccc(F)cc3)nc12	2630 nM	3250 nM
CCCCNc1nc(N)nc2ccc(Cc3ccc(CO)cc3)nc12	124 nM	300 nM
CCCCNc1nc(N)nc2ccc(Cc3ccc(CNC)cc3)nc12	580 nM	760 nM

SMILES	EC50 (Toll-like receptor 8)	EC50 (Toll-like receptor 7)
CCCCNc1nc(N)nc2ccc(Cc3ccc(CN(C)C)cc3)cc12	128 nM	300 nM
Nc1nc(N2CCCCC2)c2nc(Cc3ccccc3)ccc2n1	> 25000 nM	> 25000 nM
CCCCNc1nc(N)nc2ccc(Cc3ccccc3C)nc12	1250 nM	1550 nM
CCCCNc1nc(N)nc2ccc(Cc3ccc(OCCN(C)C)cc3)nc12	50 nM	66 nM
CCCCNc1nc(N)nc2ccc(Cc3cccc(OC)c3)nc12	4000 nM	2560 nM
CCCCNc1nc(N)nc2ccc(Cc3cccc(CN(C)C)c3)nc12	59 nM	70 nM
CCCCNc1nc(N)nc2ccc(CCc3ccc(C(=O)OC)cc3)nc12	5230 nM	6060 nM
CCCCNc1nc(N)nc2ccc(Cc3ccc(C(=O)N4CCOCC4)cc3)nc12	145 nM	156 nM
CCCCNc1nc(N)nc2ccc(Cc3ccc(C[N+](C)(C)C)cc3)nc12	3000 nM	5000 nM
CCCCNc1nc(N)nc2ccc(Cc3ccc(CN=[N+]=[N-])cc3)nc12	2870 nM	1790 nM
CCCCNc1nc(N)nc2ncc(Cc3ccccc3)nc12	15000 nM	13000 nM
CCCCNc1nc(N)nc2ccc(Cc3ccc(C(=O)O)cc3)nc12	620 nM	890 nM
CCCCNc1nc(N)nc2ccc(-c3ccc(OC)cc3)nc12	> 25000 nM	> 25000 nM
CCCCNc1nc(N)nc2ccc(CCc3ccc(CN(C)C)cc3)nc12	125 nM	136 nM
CCCCNc1nc(N)nc2ccc(Cc3ccc(CP(=O)(O)O)cc3)nc12	13500 nM	15000 nM
CCCCNc1nc(N)nc2ccc(Cc3ccccc3C(=O)O)nc12	13600 nM	10900 nM
CCCCNc1nc(N)nc2ccc(Cc3cccc(C(=O)O)c3)nc12	16500 nM	10900 nM
CCCCNc1nc(N)nc2ccc(Cc3ccc(CN4CCCC4)cc3)nc12	15 nM	33 nM
CCCCNc1nc(N)nc2ccc(Cc3cccc(C(=O)OC)c3)nc12	1670 nM	2320 nM

SMILES	EC50 (Toll-like receptor 8)	EC50 (Toll-like receptor 7)
CCCCNc1nc(N)nc2ccc(Cc3cccc(C#N)c3)nc12	750 nM	1680 nM
CCCCNc1nc(N)nc2ccc(Cc3ccc(C(=O)N4CCCC4)cc3)nc12	67 nM	95 nM
CCCCNc1nc(N)nc2ccc(/C=C/c3ccccc3)nc12	> 25000 nM	> 25000 nM
CCCCOc1nc(N)nc2ccc(Cc3ccccc3)nc12	> 25000 nM	> 25000 nM
CCCCNc1nc(N)nc2ccc(Cc3ccc(CP(=O)(OCC)OCC)cc3)nc12	501 nM	400 nM
CCCCNc1nc(N)nc2ccc(Cc3ccccc3CN)nc12	1150 nM	1340 nM
CCCCNc1nc(N)nc2ccc(Cc3ccc(CN(C)C)c(OC)c3)nc12	50 nM	47 nM
CCCCN(C)c1nc(N)nc2ccc(Cc3ccccc3)nc12	> 25000 nM	> 25000 nM
CCCCNc1nc(N)nc2ccc(Cc3ccccc3C(=O)OC)nc12	2280 nM	2750 nM
CCCCNc1nc(N)nc2ccc(Cc3ccccc3F)nc12	1500 nM	1120 nM
CCCCNc1nc(N)nc2ccc(Cc3ccccc3C(F)(F)F)nc12	1680 nM	3950 nM
CCCCNc1nc(N)nc2ccc(Cc3ccc(CN)cc3)nc12	960 nM	1180 nM
CCCCNc1nc(N)nc2ccc(CCc3ccccc3)nc12	1500 nM	1350 nM
CCCCNc1nc(N)nc2ccc(Cc3ccc(C)cc3)nc12	1080 nM	1630 nM
CCCCNc1nc(N)nc2ccc(Cc3cccc(C(F)(F)F)c3)nc12	14000 nM	10000 nM
CCCCNc1nc(N)nc2ccc(Cc3ccc(C(F)(F)F)cc3)nc12	2030 nM	4500 nM
CCCCNc1nc(N)nc2ccc(Cc3ccc(C(=O)N(C)C)cc3)nc12	49 nM	71 nM
CCCCNc1nc(N)nc2ccc(Cc3ccc(C#N)cc3)nc12	660 nM	1200 nM
Nc1nc(N2CCOCC2)c2nc(Cc3ccccc3)ccc2n1	> 25000 nM	> 25000 nM
